Key:
[1] = Anticancer activity against human LNCaP-hr cells assessed as prostate specific antigen level at 1 uM after 3 days by enzyme immunoassay relative to control; format: functional
Procedure, shortened: (§1)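 LNCaP-hr cells (CRPC model, T877A AR) seeded at 40,000 cells/well in phenol red-free RPMI1640 with 10% DCC-FBS; compounds at 1–10 µM added next day; secreted PSA measured and expressed as % of control; n = 3.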

[2] = Anticancer activity against human LNCaP-hr cells assessed as prostate specific antigen level at 10 uM after 3 days by enzyme immunoassay relative to control; format: functional; procedure, shortened: as §1
Mus musculus [3] = test: Toxicity in athymic nude BALB/c mouse xenografted with human LNCaP-hr cells assessed as body weight loss at 40 mg/kg, po bid after 28 days; format: organism-based; design: dose 40 mg/kg, route oral; settings: in vivo
Procedure, shortened: (§2)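 Castrated mice bearing s.c. LNCaP-hr xenografts (n = 6/group), dosed orally twice daily for 28 days in 0.5% methylcellulose vehicle; body weight tracked over the treatment period versus castration + vehicle controls.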

Mus musculus [4] = test: Toxicity in athymic nude BALB/c mouse xenografted with human LNCaP-hr cells assessed as body weight loss at 20 mg/kg, po bid after 28 days; format: organism-based; design: dose 20 mg/kg, route oral; settings: in vivo; procedure, shortened: as §2
[5] = Anticancer activity against human LNCaP-hr cells xenografted in BALB/c athymic nude mouse assessed as prostate specific antigen level in plasma at 40 mg/kg, po bid after 28 days relative to control; format: functional
Procedure, shortened: (§3)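 Mice castrated, then given LNCaP-hr cells (5 × 10⁷ cells/mL in PBS/Matrigel 1:1) s.c. in flank the same day; grouped at ~100–300 mm³ tumor volume (n = 6/group); from next day, oral dosing in 0.5% methylcellulose vehicle, bid or qd, 28 days. T/C% = tumor volume increase in treated/vehicle group × 100; serum/plasma PSA at end by ELISA.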

[6] = Anticancer activity against human LNCaP-hr cells xenografted in BALB/c athymic nude mouse assessed as change in tumor volume at 40 mg/kg, po bid after 28 days relative to control; format: functional; procedure, shortened: as §3
[7] = Anticancer activity against human LNCaP-hr cells xenografted in BALB/c athymic nude mouse assessed as prostate specific antigen level in plasma at 20 mg/kg, po bid after 28 days relative to control; format: functional; procedure, shortened: as §3
Mus musculus [8] = test: Toxicity in athymic nude BALB/c mouse xenografted with human LNCaP-hr cells assessed as body weight loss at 50 mg/kg, po bid after 28 days; format: organism-based; design: dose 50 mg/kg, route oral; settings: in vivo; procedure, shortened: as §2
[9] = Anticancer activity against human LNCaP-hr cells xenografted in BALB/c athymic nude mouse assessed as change in tumor volume at 20 mg/kg, po bid after 28 days relative to control; format: functional; procedure, shortened: as §3
[10] = Anticancer activity against human LNCaP-hr cells xenografted in BALB/c athymic nude mouse assessed as change in tumor volume at 50 mg/kg, po bid after 28 days relative to control; format: functional; procedure, shortened: as §3
[11] = Anticancer activity against human LNCaP-hr cells xenografted in BALB/c athymic nude mouse assessed as prostate specific antigen level in plasma at 50 mg/kg, po bid after 28 days relative to control; format: functional; procedure, shortened: as §3
[12] = Anticancer activity against human LNCaP-hr cells xenografted in BALB/c athymic nude mouse assessed as prostate specific antigen level in plasma at 100 mg/kg, po qd after 28 days relative to control; format: functional; procedure, shortened: as §3
[13] = Anticancer activity against human LNCaP-hr cells xenografted in BALB/c athymic nude mouse assessed as change in tumor volume at 100 mg/kg, po qd after 28 days relative to control; format: functional; procedure, shortened: as §3

Structure (SMILES) | Activity [1] [%] | Activity [2] [%] | other results
Cc1nn(-c2ccc(C#N)c(Cl)c2)c(C)c1Cc1ccc(C(=O)NC(C)(C)C)cc1 | 33 | 57 | –
Cc1nn(-c2ccc(C#N)c(Cl)c2)c(C)c1Cc1ccc(C(=O)NCC(C)(C)O)cc1 | 27 | 31 | Activity (Mus musculus [3]): Non-toxic; Activity (Mus musculus [4]): Non-toxic; T/C [5]: 23%; T/C [6]: 3%; T/C [7]: 88%; Activity (Mus musculus [8]): Non-toxic; T/C [9]: 15%
Cc1nn(-c2ccc(C#N)c(Cl)c2)c(C)c1Cc1ccc(C(=O)N2CCOCC2)cc1 | 35 | – | –
Cc1nn(-c2ccc(C#N)c(Cl)c2)c(C)c1Oc1ccc(C(=O)NCC(C)(C)O)cc1 | 33 | >100 | –
Cc1nn(-c2ccc(C#N)c(Cl)c2)c(C)c1Cc1cccc(C(N)=O)c1 | 21 | 35 | –
Cc1nn(-c2ccc(C#N)c(Cl)c2)c(C)c1Cc1ccc(C(N)=O)cc1 | 76 | – | –
Cc1nn(-c2ccc(C#N)c(Cl)c2)c(C)c1Cc1ccc(C(=O)N(C)C)cc1 | 21 | – | –
Cc1nn(-c2ccc(C#N)c(Cl)c2)c(C)c1Cc1ccc(C(=O)NCCO)cc1 | 33 | – | –
Cc1nn(-c2ccc(C#N)c(Cl)c2)c(C)c1Oc1ccc(C(=O)N2CCOCC2)cc1 | 22 | 22 | –
CC(=O)Nc1ccc(Oc2c(C)nn(-c3ccc(C#N)c(Cl)c3)c2C)nc1 | 8 | 14 | –
Cc1nn(-c2ccc(C#N)c(Cl)c2)c(C)c1Oc1ccc(NC(=O)C(C)(C)C)cn1 | 8 | 5 | T/C [10]: 2%; T/C [11]: 17%
CC(=O)Nc1ccc(Oc2c(C)nn(-c3ccc(C#N)c(Cl)c3)c2C)cn1 | 11 | 39 | –
CC(O)(CS(=O)(=O)c1ccc(F)cc1)C(=O)Nc1ccc(C#N)c(C(F)(F)F)c1 (configuration not stated) [BICALUTAMIDE] | – | >100 | T/C [12]: 142%; T/C [13]: 37%

Reference: ChEMBL document CHEMBL1955860, “Design, synthesis, and biological evaluation of 4-arylmethyl-1-phenylpyrazole and 4-aryloxy-1-phenylpyrazole derivatives as novel androgen receptor antagonists” (Bioorg Med Chem, 2012)
